The text below walks through data of PubChem BioAssay AID463104 (Sanford-Burnham Center for Chemical Genomics, 2010).

The whole screen tested about 330,000 compounds, of which about 1,100 (0.33%) were called active.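 Rule for the calls: active = versus positive control, 20 µM dose yields 30% or more activation; inactive = the rest.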 The sample as a whole holds a higher share of actives than the screen did.

This experiment can be described thus: activators of adaptive XBP1 UPR arm, primary screen, cell-based, CHO-XBP1 luciferase reporter, luminescence, uHTS (AID 463104).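 Note: 100% = tunicamycin at 10 µg/mL and 0% = DMSO only wells.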 The following applies: IRE1-XBP1 UPR activation, at 20 µM, active compounds read high, percent of tunicamycin response, DMSO as zero. Put shortly:
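assay system = CHO-XBP1 luciferase reporter cells | amount = 1000 cells/well | buffer or medium = F12 plus 10% FBS | compound dosing = single point, 20 µM final compound, 1% DMSO | incubation = 16-18 h cell attachment at 37 °C, then 6 h compound exposure | detection = Steady-Glo luminescence read | controls = tunicamycin 10 µg/mL and vehicle-only wells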
(In general: Reporter assays use an easily measured gene product as a stand-in for the process of interest.)
As for `CCOC(=O)c1c(N)n(Cc2ccccc2)c2nc3ccccc3nc12`, the activation is 2.64% (inactive). With `COc1cc(Cn2c(N)c(C(=O)NCc3ccco3)c3nc4ccccc4nc32)cc(OC)c1OC` the figure was 35.8% (active); with `CNC(=O)O/N=C(\N)Cc1csc2ccc(Cl)cc12`, 0.76% (inactive).

As for `CC(C(=O)Nc1ccc(Cl)cc1Cl)N1CC=C(c2ccccc2)CC1` (stereo not given), the activation is -1.2% (inactive). On to `COC(=O)C1=C(c2ccccc2)C[C@@H]2CC[C@H]1N2C(=O)NCc1ccco1`, for which the activation is 1.2% (inactive).
